Reference: the EternaBench riboswitch data

Tested on: MS2 coat protein
Experiment: apparent Kd, MS2 coat protein; higher = weaker binding; RNA-MaP array; FMN 200 µM where present
How it was run: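 The apparent Kd comes from binding curves fitted cluster by cluster, filtered, and summarised as a median. Those curves followed SNAP-549-labelled MS2 coat protein from 0.7 or 1.5 nM, doubling to 3 µM, on Illumina sequencing-chip clusters where stalled E. coli RNA polymerase had transcribed the designs, without and then with constant ligand. The buffer was 100 mM Tris-HCl pH 7.5, 80 mM KCl, 4 mM MgCl2, BSA, DTT, yeast tRNA and Tween-20, and green signal was normalised to red-channel RNA signal and control-cluster median Fmax.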

[1] = designed as: OFF switch for flavin mononucleotide, no ligand
[2] = ligand present: flavin mononucleotide, designed as: OFF switch for flavin mononucleotide
[3] = designed as: ON switch for flavin mononucleotide, no ligand
[4] = ligand present: flavin mononucleotide, designed as: ON switch for flavin mononucleotide

Sequence	apparent Kd [1]	apparent Kd [2]	apparent Kd [3]	apparent Kd [4]
UAAGUACGAGGAUAUACAUAGAUACAGAUACAUGUAGACGUACAUGAGGAUCACCCAUGUAGAAGGCGUAUAUA	67.9 nM	239 nM	–	–
UGCGAACAGGCUAACAUGAGGAUCACCCAUGUGGACUCAUGGUAGGAUAUCGGGAAGGAGGAAACCGAGAAGGGCCGGUGAGCG	–	–	197 nM	65 nM
AUAUCCGAAGCAGGAUAUCGACGAGGUGUCGAGGUAGAGCGUACUCACAUGAGGAUCACCCAUGUCGAGAAGGGCUACAGGAUA	27.8 nM	52.2 nM	–	–
CUGAUGUUAGGAUAUCAGGCGCCCGCCACUAGCAAGGCGCAUGAGAAGGGACAUGAGGAUCACCCAUGUAGUAA	28.1 nM	50 nM	–	–
AUUAUGUUAGGAUAUGCUUAUGGUGGAUAGUCCAGUGUGGUGCAGAAGGGACAUGAGGAUCACCCAUGUGCUGA	53.8 nM	60.6 nM	–	–
GCCAUCGCAUGAGGAUAUAAAAUUAUAAUUAAAUUAGAAGGCAUGUCAUAAGACAUGAGGAUCACCCAUGUAGUUAAGAUGGCA	–	–	483 nM	132 nM
UGUCGGAGCAGAGGAUAUUACAUGAGGAUCACCCAUGUAUGAACCAAUAGCUGGAAACAACAAUGUAAGAAGGCUGCUCCGACA	7.22 nM	38.8 nM	–	–
AUUGUGUGAGGAUAUUAGUAGUAGAUGAAUGGAGUUGUGGCUGAGAAGGCACAUGAGGAUCACCCAUGUUCCUU	22.3 nM	25.9 nM	–	–
GCGAAGAUAGCAGGAUAUAUGUUUCCUACAUGAGGAUCACCCAUGUAGGUGAUCAGCCGAGAAAAGUAGAAGGGCUAUCUUUGC	–	–	16.5 nM	13.7 nM
ACUUGCUUGCAGAAGGGUGACAUGAGGAUCACCCAUGUAGCGUGCCGGCGUAAAGUCAGCGCGCCACAGGAUAUGCAGGCCUCG	–	–	65.8 nM	44 nM
UAUGGUAAAGUCAGGAUAUACGUACAUCGUUCUAGGUAGAAGGGACAUGAGGAUCACCCAUGUAUGGUAGUGUU	106 nM	107 nM	–	–
GAGUCGAGUAAUAAAUAAGAUCUACAUGAGGAUCACCCAUGUAAGGAUAUGCAGUGGAAUACACUGCAGAAGGUACAUCUCGAC	15.1 nM	33.4 nM	–	–
AAUGGCGCGAUAGCGCUAAUUAAAACAUGAGGAUCACCCAUGUAGGAUAUCCUACCGAAAUGGUAGGAGAAGGACAAGCAAUGA	23.5 nM	18.7 nM	–	–
GGAUGACAAAGUCAUCCUAUUCGAACAUGAGGAUCACCCAUGUAGGAUAUGCUAGUCAAAGACUAGCAGAAGGACAUGUGCCUU	36.4 nM	164 nM	–	–
ACUUUUUAUGGACAUGAGGAUCACCCAUGUGCCUUGGGCCUCAAGGAUAUAGUAAUUGUCGUGUACUAGAAGGUGAAGCCAUUA	–	–	77.2 nM	27.9 nM
AAAAUGUGAGGAUAUCAGGUGUGCUAGCGUACUGGUACAUCUGAGAAGGCACAUGAGGAUCACCCAUGUUUCUU	21.5 nM	79.7 nM	–	–
AACAGGCGUGCCCUGAGUCCACAUGAGGAUCACCCAUGUGAGAGAAGGACCCUCGAGAGAGUUGGGUAGGAUAUCUCCGAUGGG	24 nM	57.5 nM	–	–
UGGCGCAACAGAGGAUAUGCAUAGGCUGCCUUACAUGAGGAUCACCCAUGUGCAGAAGGCUGUUGCCAUUACAAGCGCACUAAU	118 nM	402 nM	–	–
UAAUGAUAAGCAGGAUAUACUACACAUGAGGAUCACCCAUGUGUGUGAUCCACUCUCGUAUGGUAGUAGAAGGGCUCAGAGUAC	153 nM	80.6 nM	–	–
AGUGUGUGGCAGGAUAUGCUGUUGAUUCGGGCAGCAGAAGGGUCUACAUGAGGAUCACCCAUGUAAGCGGUUGA	257 nM	413 nM	–	–
AUUUAAUUUAAUAAGAUCACAUGAGGAUCACCCAUGUAUAUAUAGGAUAUCAGCUCGAUUAGAGCUGAGAAGGAUAUAUACUAU	383 nM	322 nM	–	–
CGAAGUAGCACAGGAUAUCAUACAUGAGGAUCACCCAUGUCAAGAAACAAAUGAGAAGGGUGCAGGCGGUGUUGGAGCUGUUGC	–	–	99.4 nM	14.1 nM
UACGCGUAGGAGAAGGGCCCACUAUAGGGUAAGUGCUGUUCUCACAUGAGGAUCACCCAUGUGCGGCAGGAUAUCCACGCGUGC	11.6 nM	66.7 nM	–	–
AUUUAAUUUAAUAAGAUCACAUGAGGAUCACCCAUGUUAUAAUAGGAUAUCAGCUCGUGUAGAGCUGAGAAGGAUUAUAACAUG	66.3 nM	35.1 nM	–	–

Sequence	apparent Kd [1]	apparent Kd [2]	apparent Kd [3]	apparent Kd [4]
AAUUGACACGUAGGAUAUCGCUCUUAAUUAACACGAGAAGGACGUACAUGAGGAUCACCCAUGUUAAAUGGUGUAGUUUAGUUG	45.5 nM	123 nM	–	–
GUCAGCUCGUGAGGAUAUACAUGUGCUGGAAACAGCACUAUUGUGUUCACAUGAGGAUCACCCAUGUAGAAGGCACGAGCUGAU	18.2 nM	85.6 nM	–	–
AUAUAGCGAGGAUAUACAUGAGGAUCACCCAUGUGGUAGUAGAUACGGUAGGGCUAGUGUAGAAGGUGUUAUGA	139 nM	87.9 nM	–	–
UCGUUUAUACAAGGAUAUCAAUUAUAGCUAAAUUCAACAUGAGGAUCACCCAUGUAACUAUGGAGUGAGAAGGUGUAAUGACUU	–	–	514 nM	302 nM
UUAUAUAUUAGAGGAUAUGUGUUCAUGUUACAUGAGGAUCACCCAUGUUUAUGUUGAUUGAUCUUACAGAAGGCUAUACAAUGA	20.1 nM	19.9 nM	–	–
AGGUGACAUGAGGAUCACCCAUGUUGCAUAAAACAAGGAUAUGGGUGGCGGGAUCGCCAAUCAGAAGGUGUUCCGA	–	–	44.1 nM	36.9 nM
GUGCGGUAGGAGAAGGACGGAGGCUUCAUUACAUACAUGAGGAUCACCCAUGUAGGAUAUCCUACCUCACGCGGCCUCCUCCUG	6.44 nM	6.79 nM	–	–
UCCCUUGCUGGAGGAUAUCGCACAUGAGGAUCACCCAUGUCGGCACUCGGGCGCAUCCUCUUGGACGAGAAGGCCAGGAGGUAC	179 nM	79.4 nM	–	–
CCUAUGUGAGGAUAUGUCUGGUCUUCUUUUAUUUUUUACAGACAGAAGGCACAUGAGGAUCACCCAUGUCAGAC	23.2 nM	64.7 nM	–	–
AAUACAUGAGGAUCACCCAUGUUAUGAUCAAACAAUAUGAGUGAGGAUAUACUGAGUUAGUUAUGGUAGAAGGCACUGGGUUCA	–	–	79.9 nM	45.3 nM
GACAGUGCAAUAAUAAUAAGAUCUACAUGAGGAUCACCCAUGUAGGAUAUCGUCAGGAAUACUGACGAGAAGGACAUAGCACUG	13.1 nM	15 nM	–	–
AUUGUAGGAGGAUAUACAUGAGGAUCACCCAUGUCGUCCCAGGAGGACACCUUCCCAUGUAGAAGGCCUGGGAC	31.4 nM	19.3 nM	–	–
CUAGUAUAUCAGGAUAUGAUUUUAUAUAUUGGAUCAGAAGGGAUAACAUGAGGAUCACCCAUGUUGUGGAGUGA	110 nM	360 nM	–	–
ACAUGAGGAUCACCCAUGUCUGCAUAGGAUAUUGAGGAUUAGGCAUAUUAUUAUGGAUUUGCCCACAAGAAGGAUGAAAUUGUU	–	–	20.1 nM	13.4 nM
CUGAGGAAGAGAGAGGAUAUCCAAAGGAAAACAUGAGGAUCACCCAUGUAAAAGGUAGGAAAUUGGGAGAAGGCUCAAGAGAGAG	–	–	43.6 nM	38.5 nM
GUUGGCGUAGAAGGAUAUUGGUGAUGCGUCUUGUACAUGAGGAUCACCCAUGUCACUCUGCACGCCGAGAAGGUCUGCAAAUGG	–	–	110 nM	87.6 nM
GGAUAGGACAGAGGAUAUACGUGCUAGAGAUACUAGGAAAAUUUCCUCACAUGAGGAUCACCCAUGUAGAAGGCUGUCCUAUCG	305 nM	51.7 nM	–	–
GUACAUACAAAGUUACAUGAGGAUCACCCAUGUUUAUUGGGAAGAAGGGUAACAUUAUUAAAUAUAUAGGAUAUUUCACAAUUG	–	–	546 nM	283 nM
CCAUGACAAAGUCAUGGAUUACGAACAUGAGGAUCACCCAUGUAGGAUAUGCUACUCAAAGAGUAGCAGAAGGACAUGUGUCUU	32.9 nM	165 nM	–	–
AGCAGACGAGGAUAUGAUAAAGAUCACAUGAGGAUCACCCAUGUAGCGUCGAUAGACGCAUCAGAAGGCGUCUGCU	16.1 nM	16.5 nM	–	–
GAUGAGGUAGGAUAUACGAGAAGAUAGGGUAGAUAGAUAACACAUGAGGAUCACCCAUGUAGAAGGACCAGUAG	34.5 nM	79.8 nM	–	–
GAGAAGGUAGGAUAUACGAAUAAAUAGGGUAGGAAGAAGACACAUGAGGAUCACCCAUGUAGAAGGACCAAGAU	18.8 nM	38.3 nM	–	–
CGUUCAGCGAACGAUACGAAUGGACAUGAGGAUCACCCAUGUAGAAGGACAGGAGAAUAACGACUGUAGGAUAUACAUUUAGUG	41.1 nM	84.8 nM	–	–
GCUAUCGAUGUAGGAUAUGCUAGAGAAACUCUGGCAGAAGGACAUGAGGAUCACCCAUGUCAAUGGAUGGAGAGAAGAGAUGGC	24.1 nM	58 nM	–	–
